Screens: PubChem BioAssay, The Scripps Research Institute Molecular Screening Center
PAFAH2 inh = PAFAH2 enzyme inhibitors, primary screen, biochemical, fluorescence polarization, human; recombinant PAFAH2, FP-rhodamine activity probe; inhibition, % at 3.39 µM; 340,000 compounds, 0.99% hits; AID 492956, 2010;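 active = inhibition above the mean over all tested compounds plus 3 SD, cut at about 30% in these data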;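 also: inhibitors block probe labeling of enzyme so polarization drops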
ABHD4 inh = ABHD4 inhibitors, primary screen, biochemical, fluorescence polarization, mouse. (Lyso)-N-acylphosphatidylethanolamine lipase (Mus musculus), Q8VD66. purified mABHD4, FP-Rh probe fluorescence polarization. inhibition, % at 8.92 µM. 370,000 compounds, 0.54% hits. AID 720543, 2013;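 active = inhibition exceeding the mean over every tested compound plus 3 SD, cut at about 30% in these data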
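system = mouse ABHD4 enzyme, wild type | medium = HEPES pH 7.0, NaCl, Pluronic buffer | also added = FP-Rh probe | incubation = Enzyme–compound pre-incubation 45 min, then probe 60 min, both 25 °C | technique = fluorescence polarization, excitation 525 nm, emission 598 nm, BODIPY TMR filters | controls = S159A mutant high control, sample median low control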
PAFAH1B2 inh = PAFAH1B2 enzyme inhibitors, primary screen, biochemical, fluorescence polarization, human; Platelet-activating factor acetylhydrolase IB subunit alpha2 (Homo sapiens), P68402; recombinant PAFAH1B2, FP-rhodamine activity probe; inhibition, % at 3.39 µM; 340,000 compounds, 1.2% hits;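 active = inhibition above the mean of all tested compounds plus 3 SD, cut at about 24% in these data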
Target sequence (P68402 whole entry, looked up): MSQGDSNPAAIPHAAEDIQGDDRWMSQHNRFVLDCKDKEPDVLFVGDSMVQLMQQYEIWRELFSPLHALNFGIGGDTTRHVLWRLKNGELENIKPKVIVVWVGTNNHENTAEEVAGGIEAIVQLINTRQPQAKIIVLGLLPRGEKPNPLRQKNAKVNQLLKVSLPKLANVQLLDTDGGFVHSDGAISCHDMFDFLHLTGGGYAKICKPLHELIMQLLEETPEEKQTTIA
pPAFAH inh = pPAFAH enzyme inhibitors, primary screen, biochemical, fluorescence polarization, human | 330,000 compounds, 1.5% hits | inhibition, % at 3.39 µM | recombinant pPAFAH, FP-rhodamine probe fluorescence polarization;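 active = inhibition above the mean inhibition across the screen plus 3 SD, cut at about 25% in these data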;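 also: inhibitors block binding of the rhodamine activity-based probe so polarization drops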
Target sequence (Q13093 whole entry, looked up): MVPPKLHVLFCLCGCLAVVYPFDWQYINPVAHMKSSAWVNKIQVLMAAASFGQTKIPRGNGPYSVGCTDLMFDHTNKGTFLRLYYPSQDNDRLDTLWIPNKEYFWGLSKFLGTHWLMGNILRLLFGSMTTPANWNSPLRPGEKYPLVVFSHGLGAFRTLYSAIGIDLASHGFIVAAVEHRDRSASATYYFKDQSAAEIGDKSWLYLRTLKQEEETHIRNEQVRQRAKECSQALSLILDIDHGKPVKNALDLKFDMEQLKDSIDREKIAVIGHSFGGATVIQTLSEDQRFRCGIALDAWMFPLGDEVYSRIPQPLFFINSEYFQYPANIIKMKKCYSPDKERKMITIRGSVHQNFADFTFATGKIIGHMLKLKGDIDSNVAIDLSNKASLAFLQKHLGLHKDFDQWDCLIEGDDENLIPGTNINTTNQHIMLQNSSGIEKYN
HTRA1 inh = HTRA1 serine protease inhibitors, primary screen, biochemical, fluorescence polarization, HTS; 340,000 compounds, 0.5% hits; recombinant HTRA1, FP-rhodamine activity-based probe; Q92743; inhibition, % at 5.96 µM; in the data active = inhibition above about 36%
PAFAH1B3 inh = PAFAH1B3 enzyme inhibitors, primary screen, biochemical, fluorescence polarization, human | Platelet-activating factor acetylhydrolase IB subunit alpha1 (Homo sapiens), Q15102 | inhibition, % at 3.39 µM | recombinant PAFAH1B3, FP-rhodamine probe | 340,000 compounds, 0.28% hits | AID 492972, 2010;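 active = inhibition above the screen-wide average of all tested compounds plus 3 SD, cut at about 25% in these data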
PAFAH2 confirm = PAFAH2 enzyme inhibitors, confirmation, biochemical, fluorescence polarization, human | inhibition, % at 3.39 µM | 2,300 compounds, 65% hits | shares compounds with PAFAH2 inh | recombinant PAFAH2, FP-rhodamine activity probe;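 active = mean inhibition over three repeats above a set limit taken from the earlier primary screen, cut at about 30% in these data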;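 also: inhibitor blocks binding of rhodamine activity probe so polarization falls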
Numbers stand for hits; . = inactive; / = not tested or not shown. Sampled rows, rich in hits. Any-hit rate of the full collection: about 2.8%.

SMILES	PAFAH2 inh	ABHD4 inh	PAFAH1B2 inh	pPAFAH inh	HTRA1 inh	PAFAH1B3 inh	PAFAH2 confirm
COC(=O)[C@]12C[C@H](CC(=O)N3CCN(C(=O)c4ccco4)CC3)C(=O)N(Cc3ccc(Cl)cc3Cl)C1=C[C@H](COCc1ccccc1)O[C@@H]2C	/	.	/	/	/	/	/
O=C1NN(c2ccccc2)C(=O)/C1=C\c1ccccc1	.	.	.	/	.	.	/
CCOc1ccc(-n2c(SCC(=O)Nc3ccccc3-c3ccccc3)nnc2-c2ccccc2)cc1	/	.	/	/	/	/	/
COc1ccc(/C=C/C(=O)OCC(=O)NC2CCCC2)cc1OC	83	.	.	.	.	.	78
CCOC(=O)N1CCN(C(=O)C[C@H]2C[C@@]3(C(=O)OC)C(=C[C@H](C4CCCC4)O[C@@H]3C)N(Cc3ccco3)C2=O)CC1	/	.	/	/	/	/	/
COc1ccc(/C=C/C(=O)OCC(=O)NC2CCCCCCC2)cc1	86	.	.	.	.	.	83
c1ccc(-c2nnc(-c3ccco3)o2)cc1	.	.	.	.	.	.	/
CCc1ccccc1SCc1noc(C(=O)NCC2CCCO2)c1C(=O)O (stereo unspecified)	40.4	.	.	.	.	.	.
COc1ccc2c(c1)CNC2CS(=O)(=O)NC1CCCC1 (stereo unspecified)	/	.	/	/	/	/	/
O=C(COC(=O)C1CCCC1)Nc1cccc(Cl)c1Cl	32	.	.	.	.	.	.
COc1cc(/C=C/C(=O)OCC(=O)NCc2ccco2)ccc1OC(F)F	39	.	.	.	.	.	.
Cc1ccc(S(=O)(=O)n2nc(OC(=O)c3c(F)cccc3Cl)cc2N)cc1	33.5	.	.	.	.	.	.
Cc1cccc(NC(=S)NNc2ncc(C(F)(F)F)cc2Cl)c1	.	.	.	.	.	.	/
O=C(COC(=O)c1cccc(S(=O)(=O)N2CCCC2)c1)Nc1ccccc1C(F)(F)F	45	.	.	/	.	.	40
O=C(COC(=O)c1ccc(F)c(S(=O)(=O)N2CCOCC2)c1)NCc1ccc(F)cc1	33	.	.	.	.	.	.
COc1cccc(/C=C/C(=O)OCC(=O)c2ccccc2)c1OC	58	.	.	.	.	.	34
COc1cccc(NC(=O)COC(=O)c2ccccc2C(=O)N2CCN(c3ccccc3)CC2)c1	54	.	.	.	.	.	54
O=C(COC(=O)c1ccc(F)cc1)NCC1CCCCC1	77.1	.	.	.	.	.	59.8
COc1ccc(/C=C/C(=O)OCC(=O)Nc2ccc3c(c2)OCO3)cc1	70	.	.	.	.	.	69
O=c1cc(-c2ccc(O)cc2)oc2cc(O)cc(O)c12	.	.	.	.	.	.	/
CCS(=O)(=O)c1ccc(O)c(NC(=O)/C=C/c2ccccc2)c1	75	.	.	.	.	.	73
O=C(Nc1ccc(O)c(-c2nc3ccccc3s2)c1)c1cccs1	.	.	.	.	.	.	/
O=C1/C(=C\c2ccccn2)SC(=S)N1Nc1ncc(C(F)(F)F)cc1Cl	34	/	.	.	.	.	.
C=CCn1c(C)cc(C(=O)COC(=O)/C=C/c2ccc(OC)cc2)c1C	62	.	.	.	.	.	57
CC1(C)CC(=O)C=C(N=CC2=C(O)CC(C)(C)CC2=O)C1	33.4	.	.	.	.	.	.
SMILES	PAFAH2 inh	ABHD4 inh	PAFAH1B2 inh	pPAFAH inh	HTRA1 inh	PAFAH1B3 inh	PAFAH2 confirm
OCCNc1c2ccccc2nc2c(F)c(F)c(F)c(F)c12	.	.	.	.	.	.	/
COc1cc(/C=C/C(=O)OCC(=O)Nc2ccc3c(c2)OCCO3)ccc1O	75	.	.	.	.	.	80
COc1cc(C(=O)OCC(=O)Nc2cc(C)on2)c([N+](=O)[O-])cc1OC	36.9	.	.	.	.	.	.
CC(=O)Nc1ccc(C(=O)OCC(=O)NC2CCCCCCC2)cc1	79	.	.	.	.	.	75
CCN(Cc1cn(Cc2ccccc2)nn1)S(=O)(=O)c1ccccc1Br	/	.	/	/	/	/	/
O=C(OCc1cn(Cc2ccc(Cl)cc2)nn1)N1CCCC1	/	.	/	/	/	/	/
O=C(COC(=O)c1cccc(N2C(=O)C3CC=CCC3C2=O)c1)c1ccccc1 (stereo unspecified)	35	.	.	.	.	.	.
C/C(=N/Nc1ccc([N+](=O)[O-])cc1)c1ccc(C)cc1C	.	.	.	.	.	.	/
CCOc1ccc(S(=O)(=O)/N=C(/Nc2ccc(C(C)=O)cc2)c2ccccc2)cc1	57	.	.	.	.	.	41
O=C(c1ccccc1)n1ccc(-c2cccs2)n1	43	.	.	.	.	.	.
CC(C)c1ccc(NC(=O)COC(=O)/C=C/c2cccc([N+](=O)[O-])c2)cc1	.	.	.	.	.	.	/
CCCOc1ccc(-c2nc(CSCC(=O)NC3CC3)c(C)o2)cc1	/	.	/	/	/	/	/
Cc1ccccc1C(=O)O/N=C1\CCS(=O)(=O)c2sccc21	68	.	.	.	.	.	68
COc1ccc(/C=C/C(=O)OCC(=O)Nc2ccc(Cl)cn2)cc1	.	.	.	.	.	.	/
CCSc1nnc(NC(=O)CSc2ncccn2)s1	.	.	.	.	.	.	/
COc1cc(C2OC(=O)c3ccccc3S2)cc(OC)c1OC (stereo unspecified)	.	.	.	.	.	.	/
Cc1ccc(/C=C/C(=O)OCC(=O)Nc2cccc(S(=O)(=O)N(C)C)c2)o1	67	.	.	.	.	.	39
Cc1ccsc1C(=O)OCC(=O)NCc1ccc(Cl)cc1	39	.	.	.	.	.	40
COC(=O)[C@]12C[C@H](CC(=O)NCC34CC5CC(CC(C5)C3)C4)C(=O)N(Cc3ccc(Cl)cc3Cl)C1=C[C@H](C(C)C)O[C@@H]2C1CC1	/	.	/	/	/	/	/
CS(=O)(=O)c1ccc2nc(NC(=O)c3ccccc3)sc2c1	.	.	.	.	.	.	/
O=C(COC(=O)C1C2CC3OC(=O)C1C3C2)Nc1cccc(C(F)(F)F)c1 (stereo unspecified)	71	.	.	.	.	.	78
O=C(COC(=O)c1ccccc1C(=O)c1ccccc1)Nc1cccc([N+](=O)[O-])c1	88.6	.	.	.	.	.	82.0
O=C(O)c1cccc(-c2nnn(Cc3ccccc3Cl)n2)c1	84	.	.	.	.	.	.
